Results: article PMC3920459 (The Journal of organic chemistry, 2013)
“Also recorded” adds a separate entry of the source.

Legend:
[1] = test system: HL-60, acute promyelocytic leukemia; assay: IC50 determination using MTS, HL-60; format: cell-based, human; conditions: read-out: IC50 HL-60, 48-hour
[2] = test system: Daudi, Burkitt’s lymphoma; assay: IC50 determination using MTS, Daudi; format: cell-based, human; conditions: read-out: IC50 Daudi, 48-hour
U-937 cells [3] = assay: Apoptosis with Annexin V-FITC and propidium iodide; format: cell-based, human; conditions: 21 hours; 4× and 6× the 48-hour IC50
U-937 cells [4] = assay: Western blot analysis of procaspase-3 and PARP-1 cleavage; format: cell-based, human; conditions: 24 hours; 2×, 4×, 6× the 48-hour IC50
[5] = test system: IMR90, immortalized lung fibroblasts; assay: IC50 determination for adherent cells using SRB, IMR90; format: cell-based, human; conditions: read-out: IC50 IMR90, 48-hour exposure, immortalized normal cell line
U-937 cells [6] = assay: Cell cycle arrest in thymidine-synchronized cells; format: cell-based, human; conditions: synchronized U-937 cells, 16 hours
[7] = test system: Jurkat, acute T-cell leukemia; assay: IC50 determination using MTS, Jurkat; format: cell-based, human; conditions: read-out: IC50 Jurkat, 48-hour
[8] = test system: A549, non-small cell lung carcinoma; assay: IC50 determination for adherent cells using SRB, A549; format: cell-based, human; conditions: read-out: IC50 A549, 48-hour exposure
[9] = test system: CEM, acute lymphoblastic leukemia; assay: IC50 determination using MTS, CEM; format: cell-based, human; conditions: read-out: IC50 CEM, 48-hour
BT549, breast carcinoma = assay: IC50 determination for adherent cells using SRB, BT549; format: cell-based, human; conditions: for IC50: read-out: IC50 BT549, SRB
U-937, lymphoma = assay: IC50 determination for non-adherent cells using MTS, U-937; format: cell-based, human; conditions: for IC50: read-out: IC50 U-937, MTS
HeLa, cervical carcinoma = assay: IC50 determination for adherent cells using SRB, HeLa; format: cell-based, human; conditions: read-out: IC50 HeLa, 48-hour exposure
CA46, Burkitt’s lymphoma = assay: IC50 determination using MTS, CA46; format: cell-based, human; conditions: read-out: IC50 CA46, 48-hour
[10] = test system: tubulin dynamics in HeLa cells; assay: Tubulin confocal microscopy; format: cell-based, human; conditions: 16 hours
[11] = test system: human cell lines U-937, HeLa, A549, BT549, IMR90; assay: 48-hour cell death panel; format: cell-based; conditions: for activity against the cell lines of Table 3 (in words): 48-hour exposure, concentrations up to 10 μM
In short: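 Adherent lines seeded at 5,000 (HeLa) or 2,000 (A549, BT549, IMR90) cells/well and attached 2–3 h, in RPMI-1640 or, for IMR90, EMEM, each with 10% FBS. Test compound at 1 nM–10 μM on a half-log scale, in triplicate with 1% DMSO final, for 48 h continuous at 37 °C and 5% CO2. Cells fixed in cold 10% TCA and stained with SRB; dye read at 510 nm. IC50 from ≥3 independent experiments.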

[12] = mice, in vivo; cited from earlier work
human erythrocytes = assay: Hemolysis assay using human erythrocytes; format: cell-based
[13] = test system: multiple tumor cell lines; conditions: cited from earlier work
cells = conditions: cited from earlier work
[14] = test system: glycogen synthase kinase-3β; conditions: cited from earlier work
anthropods = conditions: cited from earlier work

In the case of `O=C1N[C@H]2[C@@H]3NC(=O)c4ccc(Br)n4[C@@H]3C[C@@]2(O)N1` [(−)-4, (−)-agelastatin D], the IC50 [1] is reported as 540 ± 120 nM, the IC50 [2] is reported as 202 ± 15 nM and the “phosphatidylserine exposure / PI inclusion (apoptosis)” value (U-937 cells [3]) is reported as “induced dose-dependent apoptosis”. For the same compound, the “activation of procaspase-3 to caspase-3 and cleavage of PARP-1” value (U-937 cells [4]) was “induced dose-dependent activation of procaspase-3 to active caspase-3, and cleavage of PARP-1”, the IC50 [5] was 2750 ± 600 nM and the cell cycle arrest (U-937 cells [6]) was “dose-dependent G2/M cell cycle arrest”. For the same compound, the IC50 [7] was 210 ± 63 nM, the IC50 [8] was 920 ± 160 nM and the IC50 [9] was 74 ± 25 nM. For the same compound, the “activity against BT549 cells (in words)” value (BT549, breast carcinoma; 48-hour exposure) was “modest activity”, the IC50 (BT549, breast carcinoma; 48-hour exposure) was 631 ± 82 nM and the “activity against U-937 cells (in words)” value (U-937, lymphoma; 48-hour exposure) was “reasonable activity”. For the same compound, the IC50 (U-937, lymphoma; 48-hour exposure) was 240 ± 33 nM, the IC50 (HeLa, cervical carcinoma) was 1000 ± 200 nM and the IC50 (CA46, Burkitt’s lymphoma) was 460 ± 240 nM. The “tubulin fluorescence (tubulin dynamics within cells)” value (“tubulin fluorescence” below) [10] was “no change in tubulin fluorescence”.

For (−)-agelastatin B [(−)-2], the IC50 [1] was 2400 ± 1000 nM, the IC50 [2] was 460 ± 280 nM and the IC50 [5] was > 10000 nM. The IC50 [7] was 750 ± 440 nM, the IC50 [8] was > 10000 nM and the IC50 [9] was 290 ± 200 nM. The “activity against the cell lines of Table 3 (in words)” value (“activity against the cell lines” below) [11] was “weak activity”, the IC50 (BT549, breast carcinoma; 48-hour exposure) was 4800 ± 1100 nM and the IC50 (U-937, lymphoma; 48-hour exposure) was 1060 ± 160 nM. It also gave an IC50 (HeLa, cervical carcinoma) of 4800 ± 1200 nM and an IC50 (CA46, Burkitt’s lymphoma) of 1070 ± 420 nM.

For `CN1C(=O)N[C@H]2[C@@H]3NC(=O)c4ccc(Br)n4[C@@H]3C[C@]21O` [(−)-1, (−)-agelastatin A], the IC50 [1] is listed as 138 ± 66 nM, the “penetration into CNS compartments” value [12] is listed as “able to penetrate into CNS compartments” and the IC50 [2] is listed as 20 ± 3 nM. For the same compound, the “phosphatidylserine exposure / PI inclusion (apoptosis)” value (U-937 cells [3]) was “induced dose-dependent apoptosis”, the “activation of procaspase-3 to caspase-3 and cleavage of PARP-1” value (U-937 cells [4]) was “induced dose-dependent activation of procaspase-3 to active caspase-3, and cleavage of PARP-1” and the IC50 [5] was 1110 ± 350 nM. The cell cycle arrest (U-937 cells [6]) was “dose-dependent G2/M cell cycle arrest”, the IC50 [7] was 74 ± 7 nM and the IC50 [8] was 1050 ± 140 nM. The IC50 [9] was 20 ± 2 nM, the “concentration without effect on normal red blood cells” value (human erythrocytes; hemolysis after 2 h) was > 333 µM and the “hemolytic activity (nonspecific hemolysis of red blood cells)” value (human erythrocytes; tested at 333 μM, 2 h) was “none”. For the same compound, the “activity against the cell lines” value [11] was “highest potency in all cell lines tested”, the “anti-neoplastic activity against multiple tumor cell lines” value [13] was “modest anti-neoplastic activity” and the cell cycle arrest (cells) was “arrest in the G2/M-phase of the cell cycle”. The “enhanced activity in BT549 relative to the other cell lines” value (BT549, breast carcinoma; 48-hour IC50 comparison) was 4 ×, the IC50 (BT549, breast carcinoma; 48-hour exposure) was 278 ± 76 nM and the “enhanced activity in U-937 relative to the other cell lines” value (U-937, lymphoma; 48-hour IC50 comparison) was 20 ×. It also gave an IC50 (U-937, lymphoma; 48-hour exposure) of 67 ± 3 nM, an IC50 (HeLa, cervical carcinoma) of 708 ± 90 nM and an IC50 (CA46, Burkitt’s lymphoma) of 187 ± 71 nM. The “tubulin fluorescence” value [10] was “no change in tubulin fluorescence”, the “inhibition of glycogen synthase kinase-3β” value [14] was “moderately inhibits” and the toxicity towards anthropods (anthropods) was “exhibits toxicity”.

With (−)-dehydroagelastatin A [(−)-51] the IC50 [5] was > 10000 nM, the IC50 [8] was > 10000 nM and the “activity against the cell lines” value [11] was “none”. The IC50 (BT549, breast carcinoma; 48-hour exposure) was > 10000 nM, the IC50 (U-937, lymphoma; 48-hour exposure) was > 10000 nM and the IC50 (HeLa, cervical carcinoma) was > 10000 nM.

With `CN1C(=O)N[C@@]2(O)[C@@H]3NC(=O)c4ccc(Br)n4[C@@H]3C[C@@]12O` [(−)-3, (−)-agelastatin C] the IC50 [1] was > 10000 nM, the IC50 [2] was 7200 ± 2900 nM and the IC50 [5] was > 10000 nM. For the same compound, the IC50 [7] was 5310 ± 350 nM, the IC50 [8] was > 10000 nM and the IC50 [9] was 2100 ± 1300 nM. For the same compound, the “activity against the cell lines” value [11] was “no activity; also recorded: completely abolishes activity”, the IC50 (BT549, breast carcinoma; 48-hour exposure) was > 10000 nM and the IC50 (U-937, lymphoma; 48-hour exposure) was > 10000 nM. For the same compound, the IC50 (HeLa, cervical carcinoma) was > 10000 nM and the IC50 (CA46, Burkitt’s lymphoma) was > 10000 nM.

For `CC(=O)O[C@H]1C(=O)[C@@]2(C)[C@H]([C@H](OC(=O)c3ccccc3)[C@]3(O)C[C@H](OC(=O)[C@H](O)[C@@H](NC(=O)c4ccccc4)c4ccccc4)C(C)=C1C3(C)C)[C@]1(OC(C)=O)CO[C@@H]1C[C@@H]2O` [Taxol, reference compound], the “tubulin fluorescence” value [10] was “heightened”.

In the case of (−)-di-epi-agelastatin C [(−)-52], the IC50 [5] is reported as > 10000 nM, the IC50 [8] is reported as > 10000 nM and the “activity against the cell lines” value [11] is reported as “none”. The IC50 (BT549, breast carcinoma; 48-hour exposure) was > 10000 nM, the IC50 (U-937, lymphoma; 48-hour exposure) was > 10000 nM and the IC50 (HeLa, cervical carcinoma) was > 10000 nM.

With `COC1NC(=O)c2ccc(Br)n2C1Cc1c[nH]c(=O)[nH]1` (single isomer, unassigned; (+)) [(+)-53, (+)-O-methyl-pre-agelastatin D] the IC50 [5] was > 10000 nM, the IC50 [8] was > 10000 nM and the “activity against the cell lines” value [11] was “none”. For the same compound, the IC50 (BT549, breast carcinoma; 48-hour exposure) was > 10000 nM, the IC50 (U-937, lymphoma; 48-hour exposure) was > 10000 nM and the IC50 (HeLa, cervical carcinoma) was > 10000 nM.

With “(−)-O-methyl-di-epi-agelastatin A [(−)-50]” the IC50 [5] was > 10000 nM, the IC50 [8] was > 10000 nM and the “activity against the cell lines” value [11] was “none”. For the same compound, the IC50 (BT549, breast carcinoma; 48-hour exposure) was > 10000 nM, the IC50 (U-937, lymphoma; 48-hour exposure) was > 10000 nM and the IC50 (HeLa, cervical carcinoma) was > 10000 nM.

In the case of `COC1NC(=O)c2ccc(Br)n2C1Cc1c[nH]c(=O)n1C` (single isomer, unassigned; (+)) [(+)-39, (+)-O-methyl-pre-agelastatin A], the IC50 [5] is reported as > 10000 nM, the IC50 [8] is reported as > 10000 nM and the “activity against the cell lines” value [11] is reported as “none”. The IC50 (BT549, breast carcinoma; 48-hour exposure) was > 10000 nM, the IC50 (U-937, lymphoma; 48-hour exposure) was > 10000 nM and the IC50 (HeLa, cervical carcinoma) was > 10000 nM.

For `CO[C@@]12C[C@@H]3[C@@H](NC(=O)c4ccc(Br)n43)[C@@H]1NC(=O)N2C` [(−)-5, (−)-agelastatin E], the IC50 [1] was 4600 ± 3600 nM, the IC50 [2] was 1410 ± 530 nM and the IC50 [5] was > 10000 nM. The IC50 [7] was 1500 ± 330 nM, the IC50 [8] was > 10000 nM and the IC50 [9] was 830 ± 370 nM. The “activity against the cell lines” value [11] was “weak activity”, the “reduction in anticancer potency relative to (−)-agelastatin A (1)” value ([11]; comparison of 48-hour IC50 values) was > 10 fold and the IC50 (BT549, breast carcinoma; 48-hour exposure) was 6900 ± 2500 nM. The IC50 (U-937, lymphoma; 48-hour exposure) was 2560 ± 130 nM, the IC50 (HeLa, cervical carcinoma) was 8600 ± 810 nM and the IC50 (CA46, Burkitt’s lymphoma) was 2450 ± 950 nM.

With `O=C1N[C@H]2[C@@H]3NC(=O)c4cc(Br)c(Br)n4[C@@H]3C[C@@]2(O)N1` [(−)-6, (−)-agelastatin F] the IC50 [1] was > 10000 nM, the IC50 [2] was > 10000 nM and the IC50 [5] was > 10000 nM. For the same compound, the IC50 [7] was > 10000 nM, the IC50 [8] was > 10000 nM and the IC50 [9] was > 10000 nM. For the same compound, the “activity against the cell lines” value [11] was “no activity”, the IC50 (BT549, breast carcinoma; 48-hour exposure) was > 10000 nM and the IC50 (U-937, lymphoma; 48-hour exposure) was > 10000 nM. The IC50 (HeLa, cervical carcinoma) was > 10000 nM and the IC50 (CA46, Burkitt’s lymphoma) was > 10000 nM.
